In brackets after ≈: the same amount, converted by molar mass.
How the values were obtained:
[1] = biological target: DNA gyrase (Escherichia coli, UniProt P0AES4+P0AES6); test: Inhibition of Escherichia coli GyrB A2B2 subunits assessed reduction in DNA supercoiling activity by malachite green dye based by spectrophotometry; assay type: protein-complex assay
Summary of the method: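 Inhibition was measured as loss of ATPase activity of the E. coli GyrB enzyme and reported as IC50.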

[2] = test system: Enterococcus faecalis; test: Antibacterial activity against Enterococcus faecalis ATCC 29212 incubated for 24 hrs by broth microdilution method; assay type: functional; settings: ATCC 29212, 24 h
[3] = test system: Staphylococcus aureus; test: Antibacterial activity against Staphylococcus aureus ATCC 29213 incubated for 24 hrs by broth microdilution method; assay type: functional; settings: ATCC 29213, 24 h
[4] = test system: Streptococcus pyogenes; test: Antibacterial activity against Streptococcus pyogenes ATCC 51339 incubated for 24 hrs by broth microdilution method; assay type: functional; settings: ATCC 51339, 24 h
[5] = test system: Haemophilus influenzae; test: Antibacterial activity against Haemophilus influenzae ATCC 49247 incubated for 24 hrs by broth microdilution method; assay type: functional; settings: ATCC 49247, 24 h
[6] = Retention time of the compound by HPLC method; assay type: physicochemical
[7] = test system: Staphylococcus aureus; test: Antibacterial activity against Staphylococcus aureus ATCC 29213 expressing GyrB T173N mutant incubated for 24 hrs by broth microdilution method; assay type: functional; settings: ATCC 29213, 24 h
[8] = test system: Streptococcus pyogenes; test: Antibacterial activity against Streptococcus pyogenes ATCC 51339 expressing ParE A53S mutant incubated for 24 hrs by broth microdilution method; assay type: functional; settings: ATCC 51339, 24 h
[9] = test system: Staphylococcus aureus; test: Antibacterial activity against Staphylococcus aureus ATCC 29213 expressing GyrB T173N and ParE T167N mutant incubated for 24 hrs by broth microdilution method; assay type: functional; settings: ATCC 29213, 24 h
[10] = test system: Staphylococcus epidermidis; test: Antibacterial activity against Staphylococcus epidermidis ATCC 12228 incubated for 24 hrs by broth microdilution method; assay type: functional; settings: ATCC 12228, 24 h
[11] = test system: Streptococcus pneumoniae; test: Antibacterial activity against Streptococcus pneumoniae ATCC 49616 incubated for 24 hrs by broth microdilution method; assay type: functional; settings: ATCC 49616, 24 h
[12] = test system: Escherichia coli; test: Antibacterial activity against Escherichia coli ATCC 25922 incubated for 24 hrs by broth microdilution method; assay type: functional; settings: ATCC 25922, 24 h
[13] = test system: Escherichia coli; test: Antibacterial activity against Escherichia coli N43 expressing efflux pump mutant incubated for 24 hrs by broth microdilution method; assay type: functional; settings: N43, 24 h

Compound	IC50 [1] [µM]	MIC [2] [µg/mL]	MIC [3] [µg/mL]	MIC [4] [µg/mL]	MIC [5] [µg/mL]	Retention_time [6] [min]	MIC [7] [µg/mL]	MIC [8] [µg/mL]	MIC [9] [µg/mL]	MIC [10] [µg/mL]	MIC [11] [µg/mL]	MIC [12] [µg/mL]	MIC [13] [µg/mL]
CCNC(=O)Nc1nc2cc(-c3cccnc3)cc(-c3ccccn3)c2s1	< 0.75	< 0.25											
CCNC(=O)Nc1ccc(C(=O)Nc2cccnc2)cn1	6	256 (≈ 897 µM)	> 256	32 (≈ 112 µM)	> 256	1.25							
CCNC(=O)Nc1ccc(C(=O)Nc2ccccc2)cn1	7.7	> 16	> 64	> 16	> 16	1.69							
CCNC(=O)Nc1ccc(C(=O)Nc2cccc(Cl)c2)cn1	1.6	16 (≈ 50.2 µM)	16 (≈ 50.2 µM)	16 (≈ 50.2 µM)	> 64	1.84	> 64	> 64					
CCNC(=O)Nc1ccc(C(=O)Nc2cccc(F)c2)cn1	3	32 (≈ 106 µM)	32 (≈ 106 µM)	32 (≈ 106 µM)	> 64	1.74	> 64	> 64					
CCNC(=O)Nc1ccc(C(=O)Nc2cccc(C)c2)cn1	3.4	32 (≈ 107 µM)	32 (≈ 107 µM)	32 (≈ 107 µM)	> 64	1.76	> 64	> 64					
CCNC(=O)Nc1ccc(C(=O)Nc2cccc(C#N)c2)cn1	3.8	> 64	> 64	32 (≈ 103 µM)	> 64	1.69							
CCNC(=O)Nc1ccc(C(=O)Nc2cccc(C(N)=O)c2)cn1	24.5	> 256	> 256	> 256	> 256	1.44							
CCNC(=O)Nc1ccc(C(=O)Nc2cccc(CC)c2)cn1	40.4	> 256	> 256	> 256	> 256	1.84							
CCNC(=O)Nc1ccc(C(=O)Nc2ccc(OC)c(OC)c2)cn1	6.2	32 (≈ 92.9 µM)	> 64	32 (≈ 92.9 µM)	> 64	1.59		> 64					
CCNC(=O)Nc1ccc(C(=O)Nc2ccncc2)cn1	3.5	64 (≈ 224 µM)	> 64	64 (≈ 224 µM)	> 64	1.19							
CCNC(=O)Nc1ccc(C(=O)Nc2nccs2)cn1	0.42	> 64	> 64	> 64	> 64	1.52							
CCNC(=O)Nc1ccc(C(=O)Nc2ncc(C(=O)O)s2)cn1	0.96	> 64	> 64	> 64	> 64	1.43							
CCNC(=O)Nc1ccc(C(=O)NC2CCCCC2)cn1	23.1	> 64	> 64	> 64	> 64	1.67							
CCNC(=O)Nc1cc(Nc2cccc(C)c2)c(C(=O)Nc2cccc(C)c2)cn1	0.099	0.5 (≈ 1.24 µM)	1 (≈ 2.48 µM)	32 (≈ 79.3 µM)	> 64	1.75							
CCNC(=O)Nc1cc(Nc2cccc(C)c2)c(C(=O)Nc2nccs2)cn1	0.098	> 64	> 64	> 64	> 64	1.51							
CCNC(=O)Nc1cc(N2CCN(C)CC2)c(C(=O)Nc2cccnc2)cn1	5.66	> 64	> 64	> 64	> 64	0.27							
CCNC(=O)Nc1cc(N2CCN(C)CC2)c(C(=O)Nc2cccc(C)c2)cn1	18	> 64	> 64	> 64	> 64	1.26							
CCNC(=O)Nc1cc(-c2cccnc2)c(C(=O)Nc2nccs2)cn1	0.56	64 (≈ 174 µM)	> 64	64 (≈ 174 µM)	> 64	1.36							
CCNC(=O)Nc1cc(-c2cccnc2)c(C(=O)Nc2cccc(C)c2)cn1	7.27	64 (≈ 170 µM)	> 64	> 64	> 64	1.51							
CCNC(=O)Nc1cc(NC2CCCCC2)c(C(=O)Nc2cccc(C)c2)cn1	2.12	> 64	> 64	> 64	> 64	1.7							
CCNC(=O)Nc1cc(NCc2cccnc2)c(C(=O)Nc2cccnc2)cn1	0.66	8 (≈ 20.4 µM)	> 64	8 (≈ 20.4 µM)	> 64	1.23							
CCNC(=O)Nc1cc(Nc2ccccc2)c(C(=O)Nc2cccc(Cl)c2)cn1	0.15	0.125 (≈ 0.305 µM)	0.5 (≈ 1.22 µM)	4 (≈ 9.76 µM)	> 64	1.71	1 (≈ 2.44 µM)	32 (≈ 78.1 µM)	> 64	0.5 (≈ 1.22 µM)	1 (≈ 2.44 µM)	> 64	> 64
CCNC(=O)Nc1cc(Nc2ccccc2)c(C(=O)Nc2ccc(-n3cncn3)nc2)cn1	0.15	0.25 (≈ 0.564 µM)	> 16	> 16	> 64	1.54							
CCNC(=O)Nc1cc(Oc2ccccc2)c(C(=O)Nc2ccccc2)cn1	4.9	> 16	> 16	> 16	> 64	1.93							
CCNC(=O)Nc1cc(Nc2cccnc2)c(C(=O)Nc2cccnc2)cn1	0.093	0.5 (≈ 1.32 µM)	8 (≈ 21.2 µM)	1 (≈ 2.65 µM)	> 64	1.38							

Second part, led by results:

IC50 [1] [µM]	MIC [2] [µg/mL]	MIC [3] [µg/mL]	MIC [4] [µg/mL]	MIC [5] [µg/mL]	Retention_time [6] [min]	Compound	MIC [7] [µg/mL]	MIC [8] [µg/mL]	MIC [9] [µg/mL]	MIC [10] [µg/mL]	MIC [11] [µg/mL]	MIC [12] [µg/mL]	MIC [13] [µg/mL]
2.1	> 64	> 64	> 64	> 64	1.7	CCNC(=O)Nc1ccc(C(=O)Nc2ccccc2Cl)cn1							
3.3	> 64	> 64	> 64	> 64	1.83	CCNC(=O)Nc1ccc(C(=O)Nc2ccc(Cl)cc2)cn1							
7.5	> 64	> 64	> 64	> 64	1.77	CCNC(=O)Nc1ccc(C(=O)Nc2cc(Cl)ccc2C)cn1							
5.3	> 64	> 64	> 64	> 64	1.24	CCNC(=O)Nc1ccc(C(=O)Nc2ccnc(C)c2)cn1							
14	> 64	> 64	> 64	> 64	1.66	CCNC(=O)Nc1ccc(C(=O)Nc2cc(C(=O)OC)ccn2)cn1							
5.14	> 64	> 64	> 64	> 64	1.36	CCNC(=O)Nc1cc(N2CCN(C)CC2)c(C(=O)Nc2cccc(Cl)c2)cn1							
33.2	> 64	> 64	> 64	> 64	1.18	CCNC(=O)Nc1cc(N2CCN(C)CC2)c(C(=O)Nc2nccs2)cn1							
0.55	32 (≈ 83.2 µM)	> 64	64 (≈ 166 µM)	> 64	1.44	CCNC(=O)Nc1cc(-n2ccnc2)c(C(=O)Nc2cccc(Cl)c2)cn1							
1.13	64 (≈ 177 µM)	> 64	64 (≈ 177 µM)	> 64	1.12	CCNC(=O)Nc1cc(-c2cccnc2)c(C(=O)Nc2cccnc2)cn1							
3.02	64 (≈ 162 µM)	> 64	64 (≈ 162 µM)	> 64	1.6	CCNC(=O)Nc1cc(-c2cccnc2)c(C(=O)Nc2cccc(Cl)c2)cn1							
0.81	4 (≈ 10.1 µM)	> 64	> 64	> 64	1.88	CCNC(=O)Nc1cc(-c2ccccc2)c(C(=O)Nc2cccc(Cl)c2)cn1							
4.81	2 (≈ 5.12 µM)	> 64	8 (≈ 20.5 µM)	> 64	1.3	CCNC(=O)Nc1cc(NCc2cccnc2)c(C(=O)Nc2ccccc2)cn1							
2	0.5 (≈ 1.28 µM)	> 16	1 (≈ 2.56 µM)	> 64	1.24	CCNC(=O)Nc1cc(Nc2ccccc2)c(C(=O)NCc2cccnc2)cn1							
8.4	> 64	> 64	> 64	> 64	1.64	CCNC(=O)Nc1ccc(C(=O)Nc2ccc3c(C)cc(=O)oc3c2)cn1							

From ChEMBL document CHEMBL3351278, “Pyridine-3-carboxamide-6-yl-ureas as novel inhibitors of bacterial DNA gyrase: structure based design, synthesis, SAR and antimicrobial activity” (Eur J Med Chem, 2014)
